Converted amounts (≈) assume the structure as drawn.
What was measured:
[1] = system: Mycobacterium intracellulare; experiment: Antibacterial activity against Mycobacterium intracellular ATCC 23068 by alamar blue method; type: functional, organism-based
Method in brief: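 Modified Alamar blue method (Franzblau). Samples in DMSO serially diluted in 0.9% saline, in duplicate, final concentrations starting at 20 μg/mL. Inoculum adjusted to 0.5 McFarland, then diluted in Middlebrook 7H9 with OADC enrichment plus 5% Alamar blue. Fluorescence read (ex 544/em 590 nm) before and after incubation. IC50 from percent growth versus concentration. MIC is no detectable growth.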

Staphylococcus aureus [2] = experiment: Antibacterial activity against Staphylococcus aureus ATCC 29213 by NCCLS method; type: functional, organism-based
Method in brief: (§1)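 Broth microdilution (modified NCCLS). Samples in DMSO serially diluted in 0.9% saline, tested in duplicate, highest final concentration 20 μg/mL. Inoculum matched to 0.5 McFarland standard by absorbance at 630 nm, then diluted in cation-adjusted Mueller–Hinton broth. Growth, solvent and medium controls on each plate. Absorbance at 530 nm read before and after incubation. IC50 taken from percent growth versus concentration plot; MIC is lowest concentration with no detectable growth; MBC is lowest concentration killing the organism.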

Escherichia coli = experiment: Antibacterial activity against Escherichia coli by NCCLS method; type: functional, organism-based
Method in brief: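 Modified NCCLS broth microdilution. DMSO-dissolved samples serially diluted in 0.9% saline, tested in duplicate, final concentrations starting at 20 μg/mL. Inoculum set to 0.5 McFarland (absorbance 630 nm) and diluted in cation-adjusted Mueller–Hinton broth. Growth, solvent and medium controls on each plate. Read at 530 nm before and after incubation. IC50 from percent growth versus concentration. MIC is lowest concentration with no detectable growth.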

Staphylococcus aureus [3] = experiment: Antibacterial activity against methicillin-resistant Staphylococcus aureus ATCC 33591 by NCCLS method; type: functional, organism-based; method in brief: as §1
Candida albicans = experiment: Antifungal activity against Candida albicans ATCC 90028 by NCCLS method; type: functional, organism-based
Method in brief: (§2)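 Modified NCCLS microdilution for fungi. Samples in DMSO serially diluted with 0.9% saline, in duplicate, final concentrations from 20 μg/mL down. Inocula matched to 0.5 McFarland (630 nm) and diluted in Sabouraud dextrose broth. Growth, solvent and medium controls included. OD 530 nm read before and after incubation. IC50 from percent growth curve. MIC is no detectable growth. MFC is lowest concentration killing the organism.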

[4] = Cytotoxicity against african green monkey Vero cell after 48 hrs by neutral red uptake assay; type: cell-based; details: chlorocebus sabaeus, Vero cells; read-out: TC50
Method in brief: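 VERO kidney fibroblasts seeded at 25,000 cells/well and incubated 24 h. Compounds added, highest concentration 10 μg/mL, then 48 h further incubation. Viable cells measured by neutral red assay. IC50 taken from growth-inhibition dose curves. Doxorubicin as positive control, DMSO as vehicle control.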

Cryptococcus neoformans = experiment: Antifungal activity against Cryptococcus neoformans ATCC 90113 by NCCLS method; type: functional, organism-based; method in brief: as §2
Aspergillus fumigatus = experiment: Antifungal activity against Aspergillus fumigatus ATCC 204305 by NCCLS method; type: functional, organism-based; method in brief: as §2

| Structure (SMILES) | IC50 [1] | MBC [1] | MIC [1] | IC50 (Staphylococcus aureus [2]) | MBC (Staphylococcus aureus [2]) | MIC (Staphylococcus aureus [2]) | IC50 (Escherichia coli) | MBC (Escherichia coli) | MIC (Escherichia coli) | IC50 (Staphylococcus aureus [3]) | MBC (Staphylococcus aureus [3]) | MIC (Staphylococcus aureus [3]) | MFC (Candida albicans) | MIC (Candida albicans) | CC50 at 48 h [4] | IC50 (Cryptococcus neoformans) | MFC (Cryptococcus neoformans) | MIC (Cryptococcus neoformans) | MFC (Aspergillus fumigatus) | MIC (Aspergillus fumigatus) | other results |
| --- | --- | --- | --- | --- | --- | --- | --- | --- | --- | --- | --- | --- | --- | --- | --- | --- | --- | --- | --- | --- | --- |
| COc1ccccc1N(CCCCCC1CCCCC1)c1ccc[n+](C)c1.[I-] | 1.9 µg/mL | 2.5 µg/mL | 2.5 µg/mL | 0.4 µg/mL | 20 µg/mL | 0.6 µg/mL | 14 µg/mL | > 20 µg/mL | > 20 µg/mL | 1.2 µg/mL | 20 µg/mL | 5 µg/mL | – | – | – | – | – | – | – | – | – |
| C[n+]1cccc2c1c1cc(Cl)ccc1n2CCCCCC1CCCCC1.[I-] | 0.7 µg/mL | 2.5 µg/mL | 1.3 µg/mL | 0.5 µg/mL | 10 µg/mL | 1.3 µg/mL | 5.9 µg/mL | > 20 µg/mL | > 20 µg/mL | 1.3 µg/mL | 10 µg/mL | 2.5 µg/mL | 5 µg/mL | 5 µg/mL | > 10 µg/mL | 0.4 µg/mL | 0.6 µg/mL | 0.6 µg/mL | 20 µg/mL | 20 µg/mL | IC50 (Candida albicans): 2 µg/mL; IC50 (Aspergillus fumigatus): 16 µg/mL |
| C[n+]1cccc(N(CCCCCC2CCCCC2)c2cccc(Cl)c2)c1.[I-] | 2.1 µg/mL | 5 µg/mL | 2.5 µg/mL | 0.34 µg/mL | 5 µg/mL | 0.63 µg/mL | 6.5 µg/mL | > 20 µg/mL | > 20 µg/mL | 1.3 µg/mL | 5 µg/mL | 2.5 µg/mL | – | – | > 10 µg/mL | 0.72 µg/mL | – | – | 20 µg/mL | 20 µg/mL | IC50 (Aspergillus fumigatus): 12 µg/mL |
| C[n+]1cccc2c1c1cc(F)ccc1n2CCCCCC1CCCCC1.[I-] | 1.2 µg/mL | 5 µg/mL | 2.5 µg/mL | 0.7 µg/mL | 20 µg/mL | 1.3 µg/mL | 13 µg/mL | > 20 µg/mL | > 20 µg/mL | 2.8 µg/mL | 20 µg/mL | 5 µg/mL | 20 µg/mL | 20 µg/mL | > 10 µg/mL | 0.6 µg/mL | 1.3 µg/mL | 1.3 µg/mL | > 20 µg/mL | 20 µg/mL | IC50 (Candida albicans): 6.5 µg/mL; IC50 (Aspergillus fumigatus): 12 µg/mL |
| C[n+]1c2ccccc2cc2[nH]c3ccccc3c21.[I-] [CRYPTOLEPTINE IODIDE] | – | – | – | 10 µg/mL | – | – | – | – | – | 20 µg/mL | – | – | – | > 250 µg/mL | 3.2 µg/mL | – | – | 12.5 µg/mL | – | – | – |
| Cc1ccc2c(c1)c1c(ccc[n+]1C)n2CCCCCC1CCCCC1.[I-] | 1.5 µg/mL | 5 µg/mL | 2.5 µg/mL | 0.4 µg/mL | 10 µg/mL | 0.6 µg/mL | 5.6 µg/mL | > 20 µg/mL | > 20 µg/mL | 1.6 µg/mL | 10 µg/mL | 5 µg/mL | 20 µg/mL | 5 µg/mL | > 10 µg/mL | 1.3 µg/mL | 2.5 µg/mL | 2.5 µg/mL | > 20 µg/mL | 20 µg/mL | IC50 (Candida albicans): 2.9 µg/mL; IC50 (Aspergillus fumigatus): 17 µg/mL |
| C[C@@H]1[C@H](O)[C@@H](C)/C=C/C=C/C=C/C=C/C=C/C=C/C=C/[C@H](O[C@@H]2O[C@H](C)[C@@H](O)[C@H](N)[C@@H]2O)C[C@@H]2O[C@](O)(C[C@@H](O)C[C@@H](O)[C@H](O)CC[C@@H](O)C[C@@H](O)CC(=O)O[C@H]1C)C[C@H](O)[C@H]2C(=O)O [AMPHOTERICIN B] | – | – | – | – | – | – | – | – | – | – | – | – | – | – | – | – | 0.63 µg/mL (≈ 0.682 µM) | 0.63 µg/mL (≈ 0.682 µM) | 5 µg/mL (≈ 5.41 µM) | 1.3 µg/mL (≈ 1.41 µM) | – |
| C[n+]1cccc(N(CCCCCC2CCCCC2)c2ccccc2C(F)(F)F)c1.[I-] | 1.2 µg/mL | 2.5 µg/mL | 3.5 µg/mL | 0.3 µg/mL | 10 µg/mL | 0.3 µg/mL | 9.1 µg/mL | > 20 µg/mL | > 20 µg/mL | 0.6 µg/mL | 5 µg/mL | 1.3 µg/mL | – | – | – | – | – | – | – | – | – |
| C[n+]1cccc(N(CCCCCC2CCCCC2)c2ccc(C(F)(F)F)cc2)c1.[I-] | 1 µg/mL | 1.3 µg/mL | 1.3 µg/mL | – | – | – | 3.5 µg/mL | 20 µg/mL | 20 µg/mL | 0.9 µg/mL | 2.5 µg/mL | 2.5 µg/mL | – | – | > 10 µg/mL | – | – | – | 5 µg/mL | 2.5 µg/mL | – |
| C[n+]1cccc(N(CCCCCC2CCCCC2)c2ccc(Cl)cc2)c1.[I-] | 1 µg/mL | – | 1.6 µg/mL | 1.5 µg/mL | – | 3.1 µg/mL | – | – | – | – | – | – | > 20 µg/mL | – | > 10 µg/mL | – | – | – | > 20 µg/mL | 1.6 µg/mL | – |

Reference: ChEMBL document CHEMBL1781968, “δ-Carbolines and their ring-opened analogs: synthesis and evaluation against fungal and bacterial opportunistic pathogens” (Eur J Med Chem, 2011)
